In ChEMBL document CHEMBL3808334, “Synthesis and in vitro evaluation of novel triazine analogues as anticancer agents and their interaction studies with bovine serum albumin” (Eur J Med Chem, 2016):

Tests used:
Format in all cases: ADME
Settings in all cases: cattle, isolated protein; call rule not given here
Albumin [1] = target: T1, Albumin (Bos taurus, UniProt P02769); test: Binding affinity to bovine serum albumin assessed as isoemissive point up to 20 uM by fluorescence spectroscopic analysis relative to control
T1 sequence (P02769 whole entry): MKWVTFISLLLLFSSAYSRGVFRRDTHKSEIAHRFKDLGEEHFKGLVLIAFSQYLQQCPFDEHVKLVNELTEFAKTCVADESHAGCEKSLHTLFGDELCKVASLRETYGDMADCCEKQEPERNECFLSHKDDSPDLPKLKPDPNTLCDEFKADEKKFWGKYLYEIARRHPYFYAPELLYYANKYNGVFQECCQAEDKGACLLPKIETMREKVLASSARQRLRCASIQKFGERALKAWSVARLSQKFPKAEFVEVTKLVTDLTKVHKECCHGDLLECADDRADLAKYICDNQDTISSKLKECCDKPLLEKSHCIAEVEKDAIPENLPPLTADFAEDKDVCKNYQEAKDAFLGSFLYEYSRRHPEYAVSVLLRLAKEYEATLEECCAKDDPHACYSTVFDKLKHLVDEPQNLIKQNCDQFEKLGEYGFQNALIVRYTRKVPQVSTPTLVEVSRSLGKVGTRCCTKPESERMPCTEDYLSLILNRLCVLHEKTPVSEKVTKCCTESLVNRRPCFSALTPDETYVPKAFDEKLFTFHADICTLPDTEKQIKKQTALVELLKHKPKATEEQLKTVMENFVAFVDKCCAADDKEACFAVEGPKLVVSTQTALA
Outline: (§1)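 Fluorescence titration of 10 µM BSA in 0.1 M phosphate buffer pH 7.4 with compound at 0–20 µM, diluted from DMSO stocks. Excitation 280 nm, slit 10 nm, 1 cm quartz cell, 300 K. Changes in the 350 nm Trp emission, new bands near 370–373 nm and isoemissive points are read against BSA alone.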

Albumin [2] = target: T1, Albumin; test: Binding affinity to bovine serum albumin assessed as binding constant in absorption spectra by Benesie-Hildebrand plot analysis
Outline: (§2)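 BSA, 10 µM, in 0.1 M phosphate buffer pH 7.4, titrated with compound (0–20 µM per the figure; diluted from 10⁻³ mol L⁻¹ DMSO stocks). Run at 300 K in a 1 cm quartz cell. UV spectra taken 200–800 nm after 5 min equilibration; fluorescence excited at 280 nm, emission 351 nm, slit 10 nm. K is the intercept/slope ratio of a linear fit of 1/(A₀−A) or 1/(F₀−F) vs 1/[compound].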

Albumin [3] = target: T1, Albumin; test: Binding affinity to bovine serum albumin assessed as red shift in emission intensity up to 20 uM by fluorescence spectroscopic analysis relative to control; outline: as §1
Albumin [4] = target: T1, Albumin; test: Binding affinity to bovine serum albumin assessed as binding constant in emission spectra by Benesie-Hildebrand plot analysis; outline: as §2
Albumin [5] = target: T1, Albumin; test: Binding affinity to bovine serum albumin assessed as hyperchromicity in absorption spectra up to 20 uM after 5 mins by UV-visible spectroscopic analysis relative to control
Outline: (§3)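 UV-visible absorption titration of 10 µM BSA in 0.1 M phosphate buffer pH 7.4 with increasing compound, 0–20 µM. Compounds diluted from DMSO stocks into buffer. Spectra recorded 200–800 nm in a 1 cm quartz cell at 300 K after 5 min equilibration. The BSA band is at 279 nm; changes are compared with BSA alone.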

Albumin [6] = target: T1, Albumin; test: Binding affinity to bovine serum albumin assessed as enhancement in emission spectra up to 20 uM by fluorescence spectroscopic analysis relative to control; outline: as §1
Albumin [7] = target: T1, Albumin; test: Binding affinity to bovine serum albumin assessed as change in hyperchromicity in absorption spectra up to 20 uM after 5 mins by UV-visible spectroscopic analysis relative to control; outline: as §3
Albumin [8] = target: T1, Albumin; test: Binding affinity to bovine serum albumin up to 20 uM after 5 mins by fluorescence spectroscopic analysis; outline: as §1

| Structure (SMILES) | Activity (Albumin [1]) | K (Albumin [2]) | Activity (Albumin [3]) | K (Albumin [4]) | Activity (Albumin [5]) | Activity (Albumin [6]) | Activity (Albumin [7]) | Activity (Albumin [8]) |
| --- | --- | --- | --- | --- | --- | --- | --- | --- |
| c1ccc(CNc2nc(Nc3ccc(-c4nc5ccccc5[nH]4)cc3)nc(N3CCOCC3)n2)cc1 | 352 nm | 1.2 ×10⁴ /M | 24 nm | 1.8 ×10⁵ /M | 88.44% | 42.06% |  |  |
| CN1CCN(c2nc(Nc3ccc(-c4nc5ccccc5[nH]4)cc3)nc(N3CCOCC3)n2)CC1 | 339 nm | 8.5 ×10⁴ /M | 22 nm | 2.6 ×10⁴ /M | 75.98% | 77.53% |  |  |
| c1csc(-c2nc(Nc3ccc(-c4nc5ccccc5[nH]4)cc3)nc(N3CCOCC3)n2)c1 |  |  |  |  |  |  | Not Active | Not Active |
| NNc1nc(Nc2ccc(-c3nc4ccccc4[nH]3)cc2)nc(N2CCOCC2)n1 |  |  |  |  |  |  | Not Active | Not Active |
| c1ccc2[nH]c(-c3ccc(Nc4nc(NCCN5CCOCC5)nc(N5CCOCC5)n4)cc3)nc2c1 | 345 nm | 8.4 ×10⁴ /M | 23 nm | 5.7 ×10⁴ /M | 85.95% | 57.22% |  |  |
| c1ccc2[nH]c(-c3ccc(Nc4nc(N5CCCC5)nc(N5CCOCC5)n4)cc3)nc2c1 | 341 nm | 1 ×10⁵ /M | 22 nm | 5.4 ×10⁴ /M | 65.29% | 68.99% |  |  |
| OCCNc1nc(Nc2ccc(-c3nc4ccccc4[nH]3)cc2)nc(N2CCOCC2)n1 | 340 nm | 9.5 ×10⁴ /M | 23 nm | 8 ×10⁴ /M | 90.6% | 71.82% |  |  |
| c1coc(-c2nc(Nc3ccc(-c4nc5ccccc5[nH]4)cc3)nc(N3CCOCC3)n2)c1 |  |  |  |  |  |  | Not Active | Not Active |
| c1ccc2[nH]c(-c3ccc(Nc4nc(NC5CCCCC5)nc(N5CCOCC5)n4)cc3)nc2c1 | 349 nm | 1 ×10⁵ /M | 17 nm | 1.6 ×10⁵ /M | 85.87% | 23.12% |  |  |
| c1ccc2[nH]c(-c3ccc(Nc4nc(N5CCOCC5)nc(N5CCOCC5)n4)cc3)nc2c1 | 350 nm | 7 ×10⁴ /M | 24 nm | 6.9 ×10⁴ /M | 72.93% | 63.43% |  |  |
| FC(F)(F)c1ccc(-c2nc(Nc3ccc(-c4nc5ccccc5[nH]4)cc3)nc(N3CCOCC3)n2)cc1 |  |  |  |  |  |  | Not Active | Not Active |
| NCCNc1nc(Nc2ccc(-c3nc4ccccc4[nH]3)cc2)nc(N2CCOCC2)n1 | 347 nm | 6.3 ×10⁴ /M | 22 nm | 1.3 ×10⁵ /M | 70.53% | 69.01% |  |  |
| OCCN1CCN(c2nc(Nc3ccc(-c4nc5ccccc5[nH]4)cc3)nc(N3CCOCC3)n2)CC1 | 343 nm | 1.2 ×10⁵ /M | 25 nm | 5.4 ×10⁴ /M | 68.72% | 73.21% |  |  |
